Results as given in ChEMBL document CHEMBL1135704, “Design, synthesis, and evaluation of novel 2-substituted 3-hydroxypyridin-4-ones: structure-activity investigation of metalloenzyme inhibition by iron chelators” (J Med Chem, 2002).

Assays:
[1] = Inhibitory activity against 5-lipoxygenase, by using soybean lipoxygenase spectrophotometric assay; set-up: concentration or dose not given beside the values; settings: concentration not given here
Outline: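 Soybean lipoxygenase (10 000 units/mL stock in 0.2 M borate pH 9.0; final 500 units per 3.0 mL) preincubated 30 min at room temperature with chelator at 110 µM iron-binding equivalents or diluent; reaction started with linoleic acid in borate buffer. Linoleic hydroperoxide formation followed at 234 nm (ε 23600 M-1 cm-1); rate versus control gives % inhibition.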

[2] = tested on: Rattus norvegicus; test: The compound was tested in vivo for Iron Mobilization efficacy in Fe-Ferritin Loaded Rat model; assay type: functional
Outline: (§1)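 One hour later chelator given orally at 450 µmol/kg (controls: equal volume water); individual metabolic cages, food returned 1 h post-dose. Killed 24 h after labelling; liver and GI tract with contents and feces gamma-counted. Mean ± SD, n = 5.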

[3] = species: Rattus norvegicus; test: The compound was tested for % iron mobilization in Fe-Ferritin Loaded Rat model; assay type: functional; outline: as §1
[4] = Partition coefficient (logP); assay type: physicochemical; settings: octanol/water
Outline: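 Distribution coefficient D7.4 between 1-octanol and 50 mM MOPS pH 7.4 (mutually saturated). Ligand in aqueous phase at 0.5–1.5 absorbance near 280 nm; octanol added in aliquots, aqueous UV absorbance monitored continuously to equilibrium after each. D = [(A0−A1)/A1]·(Vw/Vo) per addition.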

| SMILES | inhibition [1] | Efficacy [2] | Mobilization [3] | logP [4] |
| --- | --- | --- | --- | --- |
| CCCCCCn1ccc(=O)c(O)c1C | 93.2% | – | – | – |
| Cc1c(O)c(=O)ccn1C [DEFERIPRONE] | 39.4% | 9.5% | 13.4% | – |
| CCCc1c(O)c(=O)cc(C)n1C | 30% | – | – | 0.4 |
| CCCCc1c(O)c(=O)cc(C)n1C | 29.6% | – | – | 0.9 |
| CC(=O)NCc1c(O)c(=O)cc(C)n1C | 18.5% | – | – | – |
| CCc1c(O)c(=O)ccn1C | 48.5% | – | – | -0.21 |
| COCc1c(O)c(=O)cc(C)n1C | 14.8% | – | – | -0.41 |
| CCCCCn1ccc(=O)c(O)c1C | 90% | – | – | – |
| CCCCCCCCn1ccc(=O)c(O)c1C | 98.7% | – | – | – |
| CCC(=O)NCc1c(O)c(=O)cc(C)n1C | 13.5% | – | – | -0.72 |
| CC(=O)NCCC(=O)NCc1c(O)c(=O)cc(C)n1C | 3.8% | 5.9% | 9.7% | -1.7 |
| Cn1ccc(=O)c(O)c1 | 59.4% | – | – | -0.6 |
| CCn1ccc(=O)c(O)c1C | 58.4% | – | – | – |
| CCCCn1ccc(=O)c(O)c1C | 80% | – | – | – |
| CCCNC(=O)CCC(=O)NCc1c(O)c(=O)cc(C)n1C | 2.1% | 19.4% | 23.3% | -0.701 |
| Cc1cc(=O)c(O)c(CNC(=O)C(C)C)n1C | 21% | – | – | -0.35 |
